Experimental data taken from ChEMBL document CHEMBL1148722, “Discovery and optimization of p38 inhibitors via computer-assisted drug design” (J Med Chem, 2007).
Each block holds one compound with its values, some of them ahead of it.

Columns and labels:
[1] = system: Blood; assay: Inhibition of LPS-induced TNFalpha production in human whole blood; type: functional, tissue-based
Procedure, shortened: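 Fresh heparinized human whole blood was preincubated 30 min at 37 °C with serially diluted compound in type AB serum. It was then stimulated with E. coli LPS 0111:B4 (50 ng/mL final) for 5 h at 37 °C. Plasma TNFα was measured by ELISA, DELFIA or electrochemiluminescence against an on-plate standard curve. EC50 came from cross-plate duplicate 11-point curves fitted to a 4-parameter logistic, as the geometric mean over ≥3 donors.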

[2] = system: Mus musculus; assay: Inhibition of LPS-induced TNFalpha production in BALB/c mouse at 10 mg/kg, po; type: functional
Procedure, shortened: (§1)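 Female Balb/c mice (~20 g) were gavaged with compound in cremophor about 30 min before i.v. LPS (E. coli 0111:B4, 1.0 µg/mouse) plus D-gal (50 mg/kg) in pyrogen-free saline. After 1 h, blood was taken by cardiac puncture under anaesthesia. Serum TNFα was measured by ELISA in duplicate, and compound level by HPLC.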

[3] = Clearance in Sprague-Dawley rat at 1 mg/kg, iv; type: ADME, organism-based; set-up: dose 1 mg/kg, route intravenous; conditions: in vivo
Procedure, shortened: (§2)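 Male Sprague-Dawley rats, fasted overnight with food returned about 4 h post-dose, three per group. One group got 1 mg/kg as a ~15 s i.v. push via femoral vein catheter at 1 mL/kg. The other got 10 mg/kg by oral gavage at 10 mL/kg. Plasma was analysed by noncompartmental pharmacokinetic methods.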

[4] = Cmax in Sprague-Dawley rat at 10 mg/kg, po; type: ADME, organism-based; set-up: dose 10 mg/kg, route oral; conditions: in vivo; procedure, shortened: as §2
[5] = Bioavailability in Sprague-Dawley rat at 10 mg/kg, po; type: ADME, organism-based; conditions: in vivo; procedure, shortened: as §2
[6] = target: Mitogen-activated protein kinase 9 (Homo sapiens, UniProt P45984); assay: Inhibition of JNK2
[7] = target: Tyrosine-protein kinase Lyn (Homo sapiens, UniProt P07948); assay: Inhibition of Lyn
[8] = system: Mus musculus; assay: Inhibition of LPS-induced TNFalpha production in BALB/c mouse at 3 mg/kg, po; type: functional; procedure, shortened: as §1

Sequence of Tyrosine-protein kinase Lyn (P07948 whole entry): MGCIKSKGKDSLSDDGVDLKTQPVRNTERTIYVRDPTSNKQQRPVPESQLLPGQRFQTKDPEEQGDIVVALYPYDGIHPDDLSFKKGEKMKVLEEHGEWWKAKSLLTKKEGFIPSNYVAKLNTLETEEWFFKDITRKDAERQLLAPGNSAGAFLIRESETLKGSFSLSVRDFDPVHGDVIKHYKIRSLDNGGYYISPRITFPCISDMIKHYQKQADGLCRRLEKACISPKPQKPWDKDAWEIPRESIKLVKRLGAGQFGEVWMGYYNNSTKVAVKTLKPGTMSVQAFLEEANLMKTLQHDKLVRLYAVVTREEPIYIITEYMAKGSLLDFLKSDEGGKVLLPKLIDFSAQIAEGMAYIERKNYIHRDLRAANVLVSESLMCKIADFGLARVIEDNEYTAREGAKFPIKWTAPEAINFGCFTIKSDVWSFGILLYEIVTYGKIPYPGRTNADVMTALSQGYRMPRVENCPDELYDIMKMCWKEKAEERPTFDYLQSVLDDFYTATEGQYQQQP
Sequence of Mitogen-activated protein kinase 9 (P45984 whole entry): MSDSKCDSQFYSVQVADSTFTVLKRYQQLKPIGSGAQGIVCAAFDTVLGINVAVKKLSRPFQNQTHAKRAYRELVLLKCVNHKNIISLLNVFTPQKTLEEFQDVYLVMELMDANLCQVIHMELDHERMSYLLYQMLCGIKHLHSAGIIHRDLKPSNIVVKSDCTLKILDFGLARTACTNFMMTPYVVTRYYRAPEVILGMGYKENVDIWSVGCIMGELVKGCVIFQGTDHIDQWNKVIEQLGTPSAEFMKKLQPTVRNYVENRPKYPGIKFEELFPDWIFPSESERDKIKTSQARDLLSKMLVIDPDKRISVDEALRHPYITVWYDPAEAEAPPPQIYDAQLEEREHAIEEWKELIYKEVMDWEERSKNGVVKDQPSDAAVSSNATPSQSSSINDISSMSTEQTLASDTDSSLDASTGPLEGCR

SMILES: COc1c(NC(=O)Nc2cccc3ccccc23)cc(C(C)(C)C)cc1NS(C)(=O)=O
IC50 [1]: > 10000 nM

SMILES: COc1c(NC(=O)c2cc3ccccc3s2)cc(C(C)(C)C)cc1NS(C)(=O)=O
IC50 [1]: > 10000 nM

SMILES: COc1c(NC(=O)c2cc3ccccc3[nH]2)cc(C(C)(C)C)cc1NS(C)(=O)=O
IC50 [1]: > 10000 nM

SMILES: COc1c(NC(=O)c2cc3c(NC(=O)c4cccnc4)cccc3s2)cc(C(C)(C)C)cc1NS(C)(=O)=O
IC50 [1]: > 10000 nM

SMILES: COc1c(NC(=O)c2cc3ccccc3o2)cc(C(C)(C)C)cc1NS(C)(=O)=O
IC50 [1]: > 10000 nM

SMILES: COc1c(NC(=O)c2cc3ccccc3n2C)cc(C(C)(C)C)cc1NS(C)(=O)=O
IC50 [1]: > 10000 nM

SMILES: CNc1ccc(C(=O)Nc2cccc3cc(C(=O)Nc4cc(C(C)(C)C)cc(NS(C)(=O)=O)c4OC)sc23)cn1
IC50 [1]: 1100 nM

SMILES: COc1c(NC(=O)c2cc3cccc(NC(=O)c4ccc(NCCN5CCOCC5)nc4)c3s2)cc(C(C)(C)C)cc1NS(C)(=O)=O
IC50 [1]: 550 nM

SMILES: COc1c(NC(=O)Nc2ccc(OCCN3CCOCC3)c3ccccc23)cc(C(C)(C)C)cc1NS(C)(=O)=O
IC50 [1]: 1060 nM

SMILES: CNc1ccc(C(=O)Nc2cccc3cc(C(=O)Nc4cc(C(C)(C)C)cc(NS(C)(=O)=O)c4OC)n(C)c23)cn1
IC50 [1]: 500 nM

SMILES: COc1c(NC(=O)c2cc3cccc(NC(=O)c4ccc(NCCN(C)C)nc4)c3n2C)cc(C(C)(C)C)cc1NS(C)(=O)=O
IC50 [1]: 700 nM

SMILES: COc1c(NC(=O)c2cc3cccc(NC(=O)c4ccc(NCC5CC5)nc4)c3s2)cc(C(C)(C)C)cc1NS(C)(=O)=O
IC50 [1]: 670 nM

SMILES: COc1c(NC(=O)c2cc3cccc(NC(=O)c4cccnc4)c3n2C)cc(C(C)(C)C)cc1NS(C)(=O)=O
IC50 [1]: 3600 nM
inhibition in vivo at 10 mg/kg [2]: 60%
clearance [3]: 3 mL/min/kg
Cmax [4]: 9000 ng/mL
bioavailability [5]: 90%

SMILES: COc1c(NC(=O)c2cc3cccc(NC(=O)c4ccc(N(C)C)nc4)c3s2)cc(C(C)(C)C)cc1NS(C)(=O)=O
IC50 [1]: 2200 nM

SMILES: COc1c(NC(=O)c2cc3cccc(NC(=O)c4cccnc4)c3s2)cc(C(C)(C)C)cc1NS(C)(=O)=O
IC50 [1]: 1100 nM
inhibition in vivo at 10 mg/kg [2]: 60%
clearance [3]: 19 mL/min/kg
Cmax [4]: 5200 ng/mL
bioavailability [5]: 57%

SMILES: Cc1ccc(-n2nc(C(C)(C)C)cc2NC(=O)Nc2ccc(OCCN3CCOCC3)c3ccccc23)cc1 [DORAMAPIMOD]
inhibition in vivo at 10 mg/kg [2]: 60%
clearance [3]: 1.7 mL/min/kg
Cmax [4]: 10900 ng/mL
bioavailability [5]: 76%

SMILES: COc1c(NC(=O)c2cc3cccc(NC(=O)c4ccc(NCCN(C)C)nc4)c3s2)cc(C(C)(C)C)cc1NS(C)(=O)=O
IC50 [1]: 650 nM

Continued, in another order:

IC50 [1]: 160 nM
SMILES: COCCNc1ccc(C(=O)Nc2cccc3cc(C(=O)Nc4cc(C(C)(C)C)cc(NS(C)(=O)=O)c4OC)n(C)c23)cn1

IC50 [1]: 130 nM
SMILES: COCCNc1ccc(C(=O)Nc2cccc3cc(C(=O)Nc4cc(C(C)(C)C)cc(NS(C)(=O)=O)c4OC)sc23)cn1

IC50 [1]: 250 nM
SMILES: COc1c(NC(=O)c2cc3cccc(NC(=O)c4ccc(NCCN5CCOCC5)nc4)c3n2C)cc(C(C)(C)C)cc1NS(C)(=O)=O

IC50 [1]: 430 nM
SMILES: COc1c(NC(=O)c2cc3cccc(NC(=O)c4ccc(N)nc4)c3s2)cc(C(C)(C)C)cc1NS(C)(=O)=O

IC50 [1]: 150 nM
SMILES: COc1c(NC(=O)c2cc3cccc(NC(=O)c4ccc(NCC5CC5)nc4)c3n2C)cc(C(C)(C)C)cc1NS(C)(=O)=O

IC50 [1]: 180 nM
IC50 [6]: 16 nM
IC50 [7]: 230 nM
clearance [3]: 4 mL/min/kg
Cmax [4]: 2400 ng/mL
bioavailability [5]: 51%
SMILES: COc1c(NC(=O)c2cc3cccc(NC(=O)c4ccc(NC5CC5)nc4)c3s2)cc(C(C)(C)C)cc1NS(C)(=O)=O
inhibition in vivo at 10 mg/kg [2]: 98%
inhibition in vivo at 3 mg/kg [8]: 80%

IC50 [1]: 140 nM
clearance [3]: 5 mL/min/kg
Cmax [4]: 14000 ng/mL
bioavailability [5]: 51%
SMILES: COc1c(NC(=O)c2cc3cccc(NC(=O)c4ccc(NC5CC5)nc4)c3n2C)cc(C(C)(C)C)cc1NS(C)(=O)=O
inhibition in vivo at 10 mg/kg [2]: 75%
inhibition in vivo at 3 mg/kg [8]: 60%
